The results in this text go back to ChEMBL document CHEMBL1944534, “New heterocyclic compounds from 1,2,4-triazole and 1,3,4-thiadiazole class bearing diphenylsulfone moieties. Synthesis, characterization and antimicrobial activity evaluation” (2012).

By MIC is commonly meant the smallest concentration in the dilution series that meets the test's criterion for growth inhibition. High values mean weaker potency, low ones greater potency.

≈ marks a conversion by molar mass, not a printed value.

What all share (assay type): functional
One test has as its system Bacillus cereus. Description: Antibacterial activity against Bacillus cereus ATCC 13061 after 20 hrs by broth microdilution method. The conditions noted are these: ATCC 13061, 20 h. The method in brief:
(§1)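 MIC by two-fold dilution series (1/2 to 1/1024) of a 2048 µg/mL DMSO stock in cation-adjusted Müller-Hinton broth. Inoculum from colonies of 24 h Columbia blood agar culture, adjusted to 0.5 McFarland, diluted to 1 × 10^6 CFU/mL and added 1:1 to compound broth. Incubated 37 °C, 20 h. MIC is the lowest concentration with no turbidity or growth button, read by eye. Run in duplicate.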
On the technique in general: In broth dilution the organism is exposed to a series of concentrations in liquid medium.

For the next test, the system named is Staphylococcus aureus. Description: Antibacterial activity against Staphylococcus aureus ATCC 25923 after 20 hrs by broth microdilution method. As to conditions: ATCC 25923, 20 h. The method in brief:
as §1

Another test deals with Escherichia coli. Kind of test: Antibacterial activity against Escherichia coli ATCC 25922 after 20 hrs by broth microdilution method. As to conditions: ATCC 25922, 20 h. The method in brief: as §1
For the next test, the system named is Enterobacter cloacae. Description: Antibacterial activity against Enterobacter cloacae ATCC 49141 after 20 hrs by broth microdilution method. The conditions noted are these: ATCC 49141, 20 h. In a few lines: as §1
A further test deals with Candida parapsilosis. Kind of test: Antifungal activity against Candida parapsilosis ATCC 22019 after 48 hrs by broth microdilution method. The conditions noted are these: Lodderomyces parapsilosis, ATCC 22019, 48 h. The method in brief:
(§2)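 Two-fold dilutions (1/2 to 1/1024) of a 2048 µg/mL DMSO stock made in Sabouraud broth. Yeast inoculum from colonies of 24 h Sabouraud dextrose agar culture, 0.5 McFarland, diluted in sterile water to 10^5 CFU/mL and added in equal volume to broth. Incubated 37 °C, 24 h (C. albicans) or 48 h (C. parapsilosis). MIC read by eye as lowest concentration without turbidity or growth button. Run in duplicate.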

A further test relates to Pseudomonas aeruginosa. Description: Antibacterial activity against Pseudomonas aeruginosa ATCC 27853 after 20 hrs by broth microdilution method. The conditions noted are these: ATCC 27853, 20 h. In a few lines: as §1
A further test deals with Acinetobacter baumannii. Kind of test: Antibacterial activity against Acinetobacter baumannii ATCC 19606 after 20 hrs by broth microdilution method. The conditions noted are these: ATCC 19606 = CIP 70.34 = JCM 6841, 20 h. The method in brief:
as §1

A further test deals with Candida albicans. Kind of test: Antifungal activity against Candida albicans ATCC 90028 after 24 hrs by broth microdilution method. The conditions noted are these: ATCC 90028, 24 h. The method in brief:
as §2

In the case of `O=S(=O)(c1ccc(Br)cc1)c1ccc(-c2nnc(Nc3ccc(OC(F)(F)F)cc3)s2)cc1`, the MIC with Bacillus cereus stood at 32 µg/mL (≈ 57.5 µM); in the test with Staphylococcus aureus it was 512 µg/mL (≈ 920 µM); in the test with Escherichia coli, 128 µg/mL (≈ 230 µM); with Enterobacter cloacae, 128 µg/mL (≈ 230 µM); against Candida parapsilosis, 64 µg/mL (≈ 115 µM); with Pseudomonas aeruginosa, 64 µg/mL (≈ 115 µM). The MIC in the test with Acinetobacter baumannii was found to be 32 µg/mL (≈ 57.5 µM); in the test on Candida albicans, 128 µg/mL (≈ 230 µM).

Take `COc1cc(NC(=S)NNC(=O)c2ccc(S(=O)(=O)c3ccc(Br)cc3)cc2)cc(OC)c1OC`: the minimal inhibitory concentration (MIC) in the test with Bacillus cereus amounted to 16 µg/mL (≈ 27.6 µM); with Staphylococcus aureus, 128 µg/mL (≈ 221 µM); in the test with Escherichia coli it was 128 µg/mL (≈ 221 µM); in the test with Enterobacter cloacae, 128 µg/mL (≈ 221 µM); in the test with Candida parapsilosis, 64 µg/mL (≈ 110 µM); with Pseudomonas aeruginosa it was 64 µg/mL (≈ 110 µM). Moreover, the minimal inhibitory concentration (MIC) was found to be 32 µg/mL (≈ 55.1 µM) in the test with Acinetobacter baumannii and 64 µg/mL (≈ 110 µM) in the test with Candida albicans.

Regarding `COc1cc(-n2c(-c3ccc(S(=O)(=O)c4ccc(Br)cc4)cc3)n[nH]c2=S)cc(OC)c1OC`, the MIC came out at 8 µg/mL (≈ 14.2 µM) against Bacillus cereus; 128 µg/mL (≈ 228 µM) against Staphylococcus aureus; 128 µg/mL (≈ 228 µM) in the test with Escherichia coli; 128 µg/mL (≈ 228 µM) with Enterobacter cloacae; 16 µg/mL (≈ 28.4 µM) in the test on Candida parapsilosis; 64 µg/mL (≈ 114 µM) in the test on Pseudomonas aeruginosa. Besides, the MIC was 32 µg/mL (≈ 56.9 µM) against Acinetobacter baumannii and 64 µg/mL (≈ 114 µM) in the test on Candida albicans.

Regarding `COc1cc(Nc2nnc(-c3ccc(S(=O)(=O)c4ccc(Br)cc4)cc3)s2)cc(OC)c1OC`, the minimum inhibitory concentration (MIC) with Bacillus cereus is 16 µg/mL (≈ 28.4 µM); against Staphylococcus aureus, 512 µg/mL (≈ 910 µM); in the test on Escherichia coli, 64 µg/mL (≈ 114 µM); against Enterobacter cloacae, 128 µg/mL (≈ 228 µM); with Candida parapsilosis, 64 µg/mL (≈ 114 µM); against Pseudomonas aeruginosa, 64 µg/mL (≈ 114 µM). The MIC with Acinetobacter baumannii came out at 32 µg/mL (≈ 56.9 µM); in the test on Candida albicans it was 64 µg/mL (≈ 114 µM).

For the compound `O=S(=O)(c1ccccc1)c1ccc(-c2nnc(Nc3ccc(OC(F)(F)F)cc3)s2)cc1`, the minimal inhibitory concentration (MIC) against Bacillus cereus amounted to 32 µg/mL (≈ 67 µM); in the test on Staphylococcus aureus, 512 µg/mL (≈ 1070 µM); against Escherichia coli, 128 µg/mL (≈ 268 µM); against Enterobacter cloacae it was 128 µg/mL (≈ 268 µM); with Candida parapsilosis, 64 µg/mL (≈ 134 µM); in the test on Pseudomonas aeruginosa, 64 µg/mL (≈ 134 µM). Moreover, the values for the minimal inhibitory concentration (MIC) in the test with Acinetobacter baumannii and in the test on Candida albicans were 32 µg/mL (≈ 67 µM) and 64 µg/mL (≈ 134 µM), respectively.

Regarding `O=C(NNC(=S)Nc1ccc(OC(F)(F)F)cc1)c1ccc(S(=O)(=O)c2ccc(Br)cc2)cc1`, the MIC is 32 µg/mL (≈ 55.7 µM) with Bacillus cereus; 512 µg/mL (≈ 891 µM) against Staphylococcus aureus; 128 µg/mL (≈ 223 µM) in the test on Escherichia coli; 128 µg/mL (≈ 223 µM) against Enterobacter cloacae; 64 µg/mL (≈ 111 µM) against Candida parapsilosis; 64 µg/mL (≈ 111 µM) against Pseudomonas aeruginosa. For the same compound, the minimal inhibitory concentration (MIC) with Acinetobacter baumannii and with Candida albicans was 64 µg/mL (≈ 111 µM) each time.

For `COc1cc(NC(=S)NNC(=O)c2ccc(S(=O)(=O)c3ccccc3)cc2)cc(OC)c1OC`, the MIC against Bacillus cereus was 16 µg/mL (≈ 31.9 µM); against Staphylococcus aureus, 128 µg/mL (≈ 255 µM); with Escherichia coli it was 128 µg/mL (≈ 255 µM); in the test with Enterobacter cloacae it was 128 µg/mL (≈ 255 µM); in the test on Candida parapsilosis, 64 µg/mL (≈ 128 µM); in the test with Pseudomonas aeruginosa, 64 µg/mL (≈ 128 µM). Also, the MIC against Acinetobacter baumannii amounted to 32 µg/mL (≈ 63.8 µM); against Candida albicans, 64 µg/mL (≈ 128 µM).

`COc1cc(-n2c(-c3ccc(S(=O)(=O)c4ccccc4)cc3)n[nH]c2=S)cc(OC)c1OC`: the minimal inhibitory concentration (MIC) turned out to be 16 µg/mL (≈ 33.1 µM) against Bacillus cereus; 128 µg/mL (≈ 265 µM) against Staphylococcus aureus; 128 µg/mL (≈ 265 µM) in the test on Escherichia coli; 128 µg/mL (≈ 265 µM) in the test with Enterobacter cloacae; 32 µg/mL (≈ 66.2 µM) in the test with Candida parapsilosis; 64 µg/mL (≈ 132 µM) in the test on Pseudomonas aeruginosa. The MIC in the test with Acinetobacter baumannii came to 32 µg/mL (≈ 66.2 µM); in the test with Candida albicans it was 64 µg/mL (≈ 132 µM).

Take `COc1cc(Nc2nnc(-c3ccc(S(=O)(=O)c4ccccc4)cc3)s2)cc(OC)c1OC`: the MIC against Bacillus cereus worked out at 16 µg/mL (≈ 33.1 µM); in the test on Staphylococcus aureus, 512 µg/mL (≈ 1060 µM); in the test on Escherichia coli it was 128 µg/mL (≈ 265 µM); with Enterobacter cloacae, 128 µg/mL (≈ 265 µM); against Candida parapsilosis, 64 µg/mL (≈ 132 µM); in the test with Pseudomonas aeruginosa it was 64 µg/mL (≈ 132 µM). For the same compound, the minimal inhibitory concentration (MIC) against Acinetobacter baumannii is 32 µg/mL (≈ 66.2 µM); against Candida albicans, 64 µg/mL (≈ 132 µM).

On to `O=S(=O)(c1ccccc1)c1ccc(-c2n[nH]c(=S)n2-c2ccc(OC(F)(F)F)cc2)cc1`, for which the MIC against Bacillus cereus turned out to be 32 µg/mL (≈ 67 µM); in the test on Staphylococcus aureus it was 256 µg/mL (≈ 536 µM); in the test on Escherichia coli, 128 µg/mL (≈ 268 µM); against Enterobacter cloacae, 128 µg/mL (≈ 268 µM); with Candida parapsilosis, 64 µg/mL (≈ 134 µM); against Pseudomonas aeruginosa, 64 µg/mL (≈ 134 µM). Moreover, the values for the minimal inhibitory concentration (MIC) with Acinetobacter baumannii and in the test with Candida albicans were 32 µg/mL (≈ 67 µM) and 128 µg/mL (≈ 268 µM), respectively.

Regarding `O=S(=O)(c1ccc(Br)cc1)c1ccc(-c2n[nH]c(=S)n2-c2ccc(OC(F)(F)F)cc2)cc1`, the minimal inhibitory concentration (MIC) worked out at 32 µg/mL (≈ 57.5 µM) in the test on Bacillus cereus; 512 µg/mL (≈ 920 µM) with Staphylococcus aureus; 256 µg/mL (≈ 460 µM) against Escherichia coli; 256 µg/mL (≈ 460 µM) in the test with Enterobacter cloacae; 64 µg/mL (≈ 115 µM) in the test with Candida parapsilosis; 64 µg/mL (≈ 115 µM) against Pseudomonas aeruginosa. The values for the minimal inhibitory concentration (MIC) against Acinetobacter baumannii and in the test on Candida albicans were 32 µg/mL (≈ 57.5 µM) and 128 µg/mL (≈ 230 µM), respectively.

On to `O=C(NNC(=S)Nc1ccc(OC(F)(F)F)cc1)c1ccc(S(=O)(=O)c2ccccc2)cc1`, for which the MIC with Bacillus cereus was found to be 32 µg/mL (≈ 64.6 µM); with Staphylococcus aureus it was 256 µg/mL (≈ 517 µM); against Escherichia coli it was 128 µg/mL (≈ 258 µM); against Enterobacter cloacae it was 128 µg/mL (≈ 258 µM); in the test with Candida parapsilosis it was 64 µg/mL (≈ 129 µM); in the test on Pseudomonas aeruginosa, 64 µg/mL (≈ 129 µM). Further, the MIC against Acinetobacter baumannii and in the test with Candida albicans was 64 µg/mL (≈ 129 µM) in each case.

On to `OC(Cn1cncn1)(Cn1cncn1)c1ccc(F)cc1F` [FLUCONAZOLE], for which 2 µg/mL (≈ 6.53 µM) was the least that counted as inhibitory against Candida parapsilosis (MIC).

For `NCC[C@H](O)C(=O)N[C@@H]1C[C@H](N)[C@@H](O[C@H]2O[C@H](CN)[C@@H](O)[C@H](O)[C@H]2O)[C@H](O)[C@H]1O[C@H]1O[C@H](CO)[C@@H](O)[C@H](N)[C@H]1O` [AMIKACIN], the MIC with Staphylococcus aureus, against Escherichia coli and in the test on Pseudomonas aeruginosa was 2 µg/mL (≈ 3.42 µM) throughout.
